# Measured values as given in ChEMBL document CHEMBL3351972, “Indole-3-ethylsulfamoylphenylacrylamides: potent histone deacetylase inhibitors with anti-inflammatory activity” (Eur J Med Chem, 2014).
# Calls of active or inactive are those of the source. No cut-off for these calls is given here.
# Experiments:
# Histone deacetylase = assay: Inhibition of HDAC in human HeLa cells nuclear extracts incubated for 30 mins by fluorescent assay; format: cell-free
# RAW264.7 [1] = assay: Anti-inflammatory activity in LPS-stimulated mouse RAW264.7 cells assessed as suppression of PGE2 production pre-incubated for 1 hr before LPS stimulation for 24 hrs by enzyme immunoassay method; format: functional, cell-based
# Outline: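 RAW 264.7 cells (1 × 10⁶) were treated with or without compound for 1 h, then stimulated with LPS (25 ng/mL) for 24 h at 37 °C. PGE₂ in culture supernatants was measured by EIA kit.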
# RAW264.7 [2] = assay: Anti-inflammatory activity in LPS-stimulated mouse RAW264.7 cells assessed as suppression of nitric oxide production pre-incubated for 1 hr before LPS stimulation for 24 hrs by Griess reagent based assay; format: functional, cell-based
# Outline: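 Nitrite concentration was quantified against a standard dilution series of sodium nitrite.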
# [3] = Retention time of the compound by HPLC method; format: physicochemical
# RAW264.7 [4] = assay: Anti-inflammatory activity in LPS-stimulated mouse RAW264.7 cells assessed as suppression of IL6 production pre-incubated for 1 hr before LPS stimulation for 24 hrs by ELISA method; format: functional, cell-based
# Outline: (§1)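 IL-6 and TNF-α were measured by ELISA. RAW 264.7 cells (1 × 10⁶) were plated and pretreated with or without compound for 1 h, then stimulated with LPS (25 ng/mL) for 24 h at 37 °C.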
# RAW264.7 [5] = assay: Anti-inflammatory activity in LPS-stimulated mouse RAW264.7 cells assessed as suppression of TNFalpha production pre-incubated for 1 hr before LPS stimulation for 24 hrs by ELISA method; format: functional, cell-based; outline: as §1
# [6] = target: Transcription factor p65 (Mus musculus) (UniProt Q04207); assay: Inhibition of p65 phosphorylation in LPS-stimulated mouse RAW264.7 cells at 0.01 to 1 uM pre-incubated for 30 mins before LPS stimulation for 24 hrs by Western blotting method; format: cell-based
# Chain of Transcription factor p65 (Mus musculus) (Q04207 whole entry): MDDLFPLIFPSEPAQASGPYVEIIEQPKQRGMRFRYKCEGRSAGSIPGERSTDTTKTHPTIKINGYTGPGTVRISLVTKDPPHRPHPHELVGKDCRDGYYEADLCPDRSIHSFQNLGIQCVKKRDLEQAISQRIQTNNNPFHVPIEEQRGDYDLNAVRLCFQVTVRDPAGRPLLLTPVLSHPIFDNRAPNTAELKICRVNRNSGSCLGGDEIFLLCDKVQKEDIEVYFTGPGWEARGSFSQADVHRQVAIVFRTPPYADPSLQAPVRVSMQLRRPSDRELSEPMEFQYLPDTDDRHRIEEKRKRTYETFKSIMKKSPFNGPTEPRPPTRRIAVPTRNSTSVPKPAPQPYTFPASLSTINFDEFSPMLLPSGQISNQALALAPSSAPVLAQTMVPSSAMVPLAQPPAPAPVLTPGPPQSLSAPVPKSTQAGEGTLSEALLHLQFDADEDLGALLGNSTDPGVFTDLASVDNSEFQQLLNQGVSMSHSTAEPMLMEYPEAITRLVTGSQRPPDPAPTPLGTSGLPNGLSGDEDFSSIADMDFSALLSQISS
# Outline: (§2)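 RAW 264.7 cells (1 × 10⁶/well) were pretreated with compound at 0.01–1 for 30 min, then stimulated with LPS (25 ng/mL) for 24 h. Whole-cell extracts were cleared at 17,000 g for 30 min at 4 °C, and protein was measured by Bradford. Blots were blocked in 5% milk/TBST, probed with primary antibody overnight at 4 °C, then HRP secondary (1:1000) 1 h RT. Data are mean ± SEM of three replicates, compared with the LPS-only group.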
# RAW264.7 [7] = assay: Toxicity against mouse RAW264.7 cells assessed as reduction in cell viability at 0.01 to 1 uM incubated for 24 hrs by MTT assay; format: cell-based; settings: raw264.7, 24 h
# Outline: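 Macrophages were exposed to compound at 0.01–1 for 24 h. Viability was then assessed by MTT assay.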
# RAW264.7 [8] = assay: Anti-inflammatory activity in LPS-stimulated mouse RAW264.7 cells assessed as suppression of COX2 protein expression at 0.01 to 1 uM pre-incubated for 30 mins before LPS stimulation for 24 hrs by Western blotting method; format: functional, cell-based; outline: as §2
# RAW264.7 [9] = assay: Anti-inflammatory activity in LPS-stimulated mouse RAW264.7 cells assessed as suppression of iNOS protein expression at 0.01 to 1 uM pre-incubated for 30 mins before LPS stimulation for 24 hrs by Western blotting method; format: functional, cell-based; outline: as §2
# Rattus norvegicus [10] = assay: Anti-inflammatory activity in Wistar rat model of carrageenan-induced edema assessed as reduction in right hind paw thickness at 20 mg/kg, po dosed 1 hour before carrageenan injection measured 3 hrs post carrageenan challenge by digital plethysmometry; format: functional, organism-based; parameters: dose 20 mg/kg
# Outline: (§3)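 Male Wistar rats (7 weeks) were randomised into eight groups. They were dosed orally 1 h before carrageenan: vehicle (1% carboxymethyl cellulose + 0.5% Tween 80), test suspensions at 20 mg/kg, or indomethacin as positive control at 1 mg/kg. Carrageenan (0.5% w/v in saline) was injected intradermally into the base of the right hind paw. Paw change was read at 3 h by digital caliper and plethysmometer.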
# RAW264.7 [11] = assay: Inhibition of HDAC in mouse RAW264.7 cells assessed as increase in histone H3 acetylation at > 0.1 uM incubated for 24 hrs by Western blotting method
# Rattus norvegicus [12] = assay: Anti-inflammatory activity in Wistar rat model of carrageenan-induced edema assessed as reduction in right hind paw thickness at 1 mg/kg, po dosed 1 hour before carrageenan injection measured 3 hrs post carrageenan challenge by digital plethysmometry; format: functional, organism-based; parameters: dose 1 mg/kg; outline: as §3
IC50 (Histone deacetylase),IC50 (RAW264.7 [1]),IC50 (RAW264.7 [2]),Retention_time [3],IC50 (RAW264.7 [4]),IC50 (RAW264.7 [5]),inhibition [6],SMILES,Activity (RAW264.7 [7]),inhibition (RAW264.7 [8]),inhibition (RAW264.7 [9]),inhibition (Rattus norvegicus [10]),inhibition (RAW264.7 [11]),inhibition (Rattus norvegicus [12])
43.9 nM,7200 nM,3700 nM,25.18 min,31 nM,> 10000 nM,–,O=C(/C=C/c1ccc(S(=O)(=O)N2CCc3c([nH]c4ccccc34)C2)cc1)NO,–,–,–,–,–,–
7.9 nM,320 nM,360 nM,23.3 min,13 nM,1500 nM,Dose-dependent effect,Cc1[nH]c2ccccc2c1CCNS(=O)(=O)c1cccc(/C=C/C(=O)NO)c1,Non-toxic,Active,Active,Active,Active,–
2.8 nM,330 nM,740 nM,23.3 min,20 nM,480 nM,Dose-dependent effect,Cc1[nH]c2ccccc2c1CCNS(=O)(=O)c1ccc(/C=C/C(=O)NO)cc1,Non-toxic,Active,Active,Active,Active,–
6.6 nM,2200 nM,740 nM,22.17 min,0.014 nM,1200 nM,–,O=C(/C=C/c1ccc(S(=O)(=O)NCCc2c[nH]c3ccccc23)cc1)NO,–,–,–,–,–,–
3.4 nM,270 nM,260 nM,27.93 min,21 nM,730 nM,Dose-dependent effect,CCn1c(C)c(CCNS(=O)(=O)c2ccc(/C=C/C(=O)NO)cc2)c2ccccc21,Non-toxic,Active,Active,Active,Active,–
47.4 nM,2900 nM,1000 nM,25.51 min,5.5 nM,> 10000 nM,–,Cc1[nH]c2ccccc2c1CCN(C)S(=O)(=O)c1ccc(/C=C/C(=O)NO)cc1,–,–,–,–,–,–
3.3 nM,150 nM,300 nM,25.96 min,14 nM,800 nM,Dose-dependent effect,Cc1c(CCNS(=O)(=O)c2ccc(/C=C/C(=O)NO)cc2)c2ccccc2n1C,Non-toxic,Active,Active,Active,Active,–
29.6 nM,2900 nM,1200 nM,27.17 min,5.9 nM,> 10000 nM,–,CCN(CCc1c(C)[nH]c2ccccc12)S(=O)(=O)c1ccc(/C=C/C(=O)NO)cc1,–,–,–,–,–,–
7.3 nM,3100 nM,3100 nM,16.67 min,0.14 nM,1500 nM,–,CCN(CC)CCn1c(C)c(CCNS(=O)(=O)c2ccc(/C=C/C(=O)NO)cc2)c2ccccc21,–,–,–,–,–,–
–,8280 nM,2200 nM,–,0.059 nM,4700 nM,–,O=C(/C=C/c1cccc(S(=O)(=O)Nc2ccccc2)c1)NO [BELINOSTAT],–,–,–,–,–,–
771.8 nM,> 10000 nM,> 10000 nM,21.88 min,23.9 nM,> 10000 nM,–,Cc1[nH]c2ccccc2c1CCNS(=O)(=O)c1ccc(C(=O)NO)cc1,–,–,–,–,–,–
9.2 nM,7400 nM,1600 nM,28.67 min,4.5 nM,> 10000 nM,–,Cc1[nH]c2ccccc2c1CCN(C(C)C)S(=O)(=O)c1ccc(/C=C/C(=O)NO)cc1,–,–,–,–,–,–
–,–,–,–,–,–,–,COc1ccc2c(c1)c(CC(=O)O)c(C)n2C(=O)c1ccc(Cl)cc1,–,–,–,–,–,Active
5.7 nM,1500 nM,290 nM,24.21 min,32 nM,620 nM,–,Cn1cc(CCNS(=O)(=O)c2ccc(/C=C/C(=O)NO)cc2)c2ccccc21,–,–,–,–,–,–
